Rows were chosen to be rich in hits. Some 2.3% of all compounds tested hit in one or more screens of this group.
ERp5 block – inhibitors of ERp5-driven insulin aggregation, primary screen, biochemical, turbidity, absorbance 650 nm, single point; Protein disulfide-isomerase A6 (Homo sapiens), Q15084; 90 min; inhibition, % at 9.99 µM; 350,000 compounds, 0.05% hits; AID 651711, 2012;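 active = mean replicate inhibition above about 25%, with every replicate also reaching it, limit read from the data, passing the limit was not always enough; inconclusive = only one of those two criteria met; inactive = neither criterion met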
Target sequence (Q15084 whole entry, looked up): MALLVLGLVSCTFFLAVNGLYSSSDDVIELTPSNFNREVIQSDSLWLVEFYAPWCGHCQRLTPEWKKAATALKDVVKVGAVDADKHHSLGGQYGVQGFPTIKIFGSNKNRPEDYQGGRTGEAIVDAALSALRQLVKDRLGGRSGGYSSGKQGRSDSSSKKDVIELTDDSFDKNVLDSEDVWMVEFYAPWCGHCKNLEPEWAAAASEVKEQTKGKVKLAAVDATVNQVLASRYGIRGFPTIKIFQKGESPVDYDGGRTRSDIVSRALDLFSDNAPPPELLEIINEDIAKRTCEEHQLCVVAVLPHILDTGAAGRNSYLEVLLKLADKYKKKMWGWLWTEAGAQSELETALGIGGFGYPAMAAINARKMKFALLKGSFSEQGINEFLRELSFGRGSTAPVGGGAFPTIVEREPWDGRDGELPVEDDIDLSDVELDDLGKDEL
PDI turbidity – inhibitors of human PDI, primary screen, biochemical, turbidity, single point, plate reader; Protein disulfide-isomerase (Homo sapiens), P07237; PDI insulin aggregation turbidity, A650, 90 min; inhibition, % at 10 µM; 350,000 compounds, 0.052% hits;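 active = mean inhibition across replicates of 30% or more, whatever share of single replicates reach that level; inconclusive = mean inhibition below 30% while every single replicate reaches 30%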
DENV2 CPE rescue – inhibitors of DENV2 cytopathic effect, primary screen, cell-based, plate reader, single concentration. DENV2-infected cells, cytopathic effect rescue. CPE inhibition, % at 9.99 µM. 350,000 compounds, 1.7% hits; in the data active = CPE inhibition above about 20%, passing the limit was not always enough; inconclusive = no clear call, values can overlap the other calls; tested in BHK-21 cells;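 note: 0% = median of neutral control wells and 100% = median of positive control wells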
Cneo AK release – Cryptococcus neoformans cell lysis inducers, primary screen, AK release luminescence, single concentration; C. neoformans lysis, adenylate kinase release luminescence, 4 h; normalised: neutral wells 0, clomiphene wells 100; lysis activity, % at 15 µM; 360,000 compounds, 0.2% hits; AID 651654, 2012;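 active = mean lysis activity across replicates of at least 80%, whatever share of replicates individually reach that level; inactive = mean lysis activity below 80%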
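Assay system: log-phase C. neoformans yeast / Quantity: yeast cell density of 5 × 10^6 cells/mL / Medium: fresh YPD growth medium / Compound: single dose / Timing: static 4 h at 37 °C with compound, 1 h detection / Measured by: adenylate kinase release luminescence / Read-out: lysis from increased AK signal / Benchmarks: Clomiphene as positive lysis control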
C2C12 statin – suppressors of statin myotoxicity in C2C12 myotubes, primary screen, cell-based, single point, plate reader. C2C12 myotubes + simvastatin, ATP luminescence, 48 h; scaled: DMSO 0, geranylgeraniol control 100. rescue of ATP level, % at 7.49 µM. 330,000 compounds, 0.78% hits;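 active = mean ATP rescue above about 67%, or every replicate alone reaching that limit, limit read from the data, passing the limit was not always enough; inconclusive = no clear call, values can overlap the other calls; inactive = mean under the limit and some replicate under it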;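 note: myotubes were challenged with 10 µM simvastatin during compound exposure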
F508del corr – F508del CFTR correction, initial screen, CFBE line, single point. CFBE cells, YFP halide quenching; stimulated with forskolin plus potentiator P3; % fluorescence drop versus neutral controls. activity (quench increase), % at 7.58 µM. 350,000 compounds, 0.36% hits;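 active = mean added fluorescence quench of at least 8% versus neutral control, with both replicates also reaching 8%; inconclusive = only one of the mean or replicate conditions met; inactive = mean below 8% and not both replicates reaching 8%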;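 note: cells transiently co-express mutant CFTR-F508del with the halide-sensitive YFP; corrector assay measuring rescue of mutant channel to the surface after 24 h compound exposure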
Active calls of the source: *; u = inconclusive; x = no result given.

SMILES | ERp5 block | PDI turbidity | DENV2 CPE rescue | Cneo AK release | C2C12 statin | F508del corr
O=C(Cc1ccccn1)N[C@@H]1C=C[C@@H](CC(=O)N2CCCCC2)O[C@H]1CO | 1 | x | 2 | -2 | 3 | 2
Cc1ccc(NC(=O)c2ccc(CSc3nnc(C)s3)cc2)cc1 | x | 9 | x | 14 | x | x
C[C@@H]1CCCCO[C@@H](CN(C)Cc2ccncc2)[C@@H](C)CN([C@H](C)CO)C(=O)c2cc(NS(=O)(=O)c3ccc(Cl)cc3)ccc2O1 | 1 | x | 5 | -1 | 33 | -1
O=C(C[C@H]1CC[C@@H](NC(=O)c2cccc(F)c2)[C@H](CO)O1)NCCN1CCCC1 | -1 | x | 6 | 9 | 2 | -3
O=C1CCC([N+](=O)[O-])C(c2ccc(Cl)cc2Cl)N1 (stereo not given) | x | 13 | x | 1 | 70* | x
CO[C@@H]1CN(C)C(=O)c2cc(NS(=O)(=O)c3ccccc3)ccc2OC[C@@H](C)N(C)C[C@H]1C | 4 | x | -3 | 3 | 10 | x
O=C(O)CSc1nc(-c2ccccc2)nc2c1oc1ccccc12 | x | -14 | x | -6 | 120* | x
O=C(C[C@@H]1CC[C@H](NC(=O)c2ccccc2)[C@H](CO)O1)NCc1ccncn1 | -7 | x | -8 | -2 | -4 | -2
COc1ccc(S(=O)(=O)N2CC[C@@H]3[C@H](CO)N(C)c4ccc(-c5ccc(F)cc5)cc4[C@@H]32)cc1 | 10 | x | -21 | -18 | -9 | 11*
COc1cccc(S(=O)(=O)Nc2ccc3c(c2)[C@H]2C[C@@H](CC(=O)N4CCCCC4)O[C@H](CO)[C@H]2O3)c1 | -2 | x | -2 | -2 | 1 | 4
CC(C)CC#Cc1ccc2c(c1)O[C@H](CN(C)C)[C@H](C)CN([C@@H](C)CO)S2(=O)=O | -7 | x | 15 | -4 | -3 | 0
COC(=O)C1=C(C)N(Cc2ccco2)C(=O)N[C@@H]1c1ccco1 | 1 | 6 | 60* | -1 | 8 | 3
O=C(c1cccnc1)N1C[C@@H]2[C@H](c3ccccc31)[C@H](CO)N2C(=O)Nc1cccc(F)c1 | 2 | x | -1 | 0 | 8 | -1
C=CCNc1ncnc2c1ncn2[C@H]1CN(Cc2ccccc2)C[C@@H](CO)O1 | -1 | 6 | u | -3 | -1 | 6
CCCNC(=O)N1[C@H](C#N)[C@H](c2ccc(C#Cc3ccc(F)cc3)cc2)[C@@H]1CO | -4 | x | -14 | -2 | 20 | 8.4*
COc1ccc(S(=O)(=O)N(C)C[C@@H]2Oc3c(NC(=O)c4ccncc4)cccc3C(=O)N([C@H](C)CO)C[C@H]2C)cc1 | 0 | x | -3 | -2 | -21 | 1
O=C(COC(=O)c1cc([N+](=O)[O-])ccc1N1CCOCC1)Nc1c(Cl)cccc1Cl | 1 | -17 | 9 | x | -18 | 11*
CSCC[C@H](NC(=O)OC(C)(C)C)C(=O)N1CCC(C(=O)N[C@@H](C)C(=O)NCc2ccc(F)cc2)CC1 | -2 | x | 36* | 1 | -7 | -2
O=C(/C=C/c1cccc2ccccc12)NCCC1=CCCCC1 | x | 8 | x | 1 | 82* | x
COc1c(C=O)c2c(c(OC)c1OC)-c1ccc(OC)c(=O)cc1C(NC(C)=O)CC2 (stereo not given) | -10 | -7 | -2 | x | x | 11*
CO[C@H]1CN(C)C(=O)c2ccc(NC(=O)Nc3ccccc3)cc2OC[C@H](C)NC[C@@H]1C | 4 | x | 32* | x | x | -3
CCCN1CCC(=O)N(CCOc2ccccc2)CC1 | 2 | -10 | -6 | 3 | 9 | 2
COc1ccc(NC(=O)Nc2ccc3c(c2)CC(=O)N([C@H](C)CO)C[C@H](C)[C@@H](CN(C)Cc2ccc(C(=O)Nc4ccccc4N)cc2)O3)cc1 | 7 | x | -1 | x | x | 2
CC(C)C[C@@H](CO)NS(=O)(=O)c1c(F)cccc1F | 2 | 0 | 49* | -1 | 8 | -2
C[C@H]1CN([C@@H](C)CO)C(=O)Cc2cc(NS(=O)(=O)c3ccc(Cl)cc3)ccc2O[C@@H]1CN(C)Cc1ccc(Oc2ccccc2)cc1 | 16 | x | 0 | -14 | 21 | 0
SMILES | ERp5 block | PDI turbidity | DENV2 CPE rescue | Cneo AK release | C2C12 statin | F508del corr
C[C@@H]1CCCCO[C@H](CN(C)Cc2ccc(C(F)(F)F)cc2)[C@H](C)CN([C@@H](C)CO)C(=O)c2cc(NC(=O)CCC(F)(F)F)ccc2O1 | -2 | x | -3 | 5 | -17 | 3
O=C(NCC(c1ccco1)N1CCc2ccccc21)c1c(F)cccc1F (stereo not given) | 14 | -5 | 63* | 2 | -5 | 0
CN(Cc1ccccc1)N=Nc1nc[nH]c1C(N)=O | -9 | x | 77* | 0 | 4 | 3
C[C@H](CO)N1C[C@H](C)[C@@H](CN(C)C(=O)C2CCC2)Oc2cc(-c3cncnc3)ccc2S1(=O)=O | 1 | x | 29* | -1 | 2 | -4
Cc1cccc(NC(=O)c2cccc(S(=O)(=O)N(C)C3CCCCC3)c2)n1 | -6 | -11 | 21* | -1 | 11 | 0
COc1ccc(Cc2nnc(NC(=O)c3ccccc3Cl)s2)cc1OC | -2 | 1 | 41* | -6 | 8 | -3
CO[C@@H]1CN(C)C(=O)c2cc(NS(C)(=O)=O)ccc2OC[C@@H](C)N(C(=O)CN(C)C)C[C@@H]1C | -1 | x | 21* | 4 | 12 | 0
C=CCN1c2ccccc2[C@]23C[C@@H](C(=O)OC)N(C(=O)c4ccc(Br)cc4)C2=NC(C(=O)OC)=C(C(=O)OC)[C@H]13 | 3 | 15 | x | -2 | -2 | 0
C[C@@H](NC(=O)C[C@@H]1CC[C@H]2[C@@H](COC[C@@H](O)CN2C)O1)c1ccccc1 | -6 | x | -4 | 2 | 10 | -1
Cc1cc(C)c(C)c(S(=O)(=O)NCC(=O)N2CCCC2)c1C | x | -4 | x | -1 | 115* | x
O=C(C[C@H]1C=C[C@@H](NS(=O)(=O)c2cccc(F)c2)[C@@H](CO)O1)NCc1ccc2c(c1)OCO2 | -7 | x | -7 | x | x | -1
C[C@H](CO)N1C[C@H](C)[C@H](CN(C)S(=O)(=O)c2ccc(Cl)cc2)Oc2ccc(NC(=O)CCN3CCOCC3)cc2C1=O | -4 | x | -5 | -1 | 29 | 1
CN1[C@@H]2c3cccc(=O)n3C[C@@H]2[C@@H](CO)[C@@H]1C(=O)NCCc1ccccc1 | 2 | x | 0 | -3 | -15 | 0
Cc1ccc(S(=O)(=O)N[C@@H]2C=C[C@@H](CC(=O)N3CCc4ccccc4C3)O[C@@H]2CO)cc1 | 6 | x | 28* | -4 | -7 | 0
CN(C)CC(=O)Nc1ccc2c(c1)[C@H]1C[C@H](CC(=O)NCCN3CCCCC3)O[C@@H](CO)[C@H]1O2 | -2 | x | u | 1 | 1 | 4
C[C@H](CO)N1C[C@H](C)[C@@H](CN(C)Cc2ccc(C(=O)O)cc2)Oc2c(NC(=O)Nc3ccccc3)cccc2C1=O | 1 | x | 30* | -1 | -6 | -1
Cc1ccc(S(=O)(=O)Nc2ccc3c(c2)C(=O)N([C@@H](C)CO)C[C@@H](C)[C@@H](CN(C)C(=O)CCCN(C)C)OCCCC[C@H](C)O3)cc1 | 0 | x | -1 | 3 | x | -4
O=C(Nc1cccc(Cl)c1)N1C[C@H]2[C@@H](c3ccccc31)[C@H](CO)N2Cc1ccccc1Cl | 5 | x | 4 | -13 | 25 | 3

Screening data: PubChem, Broad Institute
